This note sets out measurements from article PMC5322940 (Cell, 2016).

The target in this test is CB1 protein (Homo sapiens, UniProt P21554, D324T/DEL307-313/E273K/E323T/H320Y/I317L/I319V/INS325[…]/K326D/Q314A/Q328R/R331I/R340E/S316A/T210A/T283V/T321G/T330A/V329G). Briefly: Affinity mass spectrometry analysis of AM6538. The class given is binding. The following applies: CB1 protein co-purified with AM6538. The procedure, abridged: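 CB1–flavodoxin fusion expressed in HEK293F and purified in DDM/CHS. Membranes took up 20 µM test compound (3 h, 4 °C), then iodoacetamide; wash and elution buffers also carried test compound. Co-purified complex was desalted on G-25 to strip free ligand. About 1 µg was ultrafiltered (30 kDa cutoff, 13,000 g, 10 min, 4 °C) in 150 mM ammonium acetate, 0.02% DDM, 0.004% CHS; retained complex collected.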

Consider `Cc1c(C(=O)NN2CCCCC2)nn(-c2ccc(Cl)cc2Cl)c1-c1ccc(C#CCCO[N+](=O)[O-])cc1` [AM6538, 4-(4-(1-(2,4-dichlorophenyl)-4-methyl-3-(piperidin-1-ylcarbamoyl)-1H-pyrazol-5-yl)phenyl)but-3-yn-1-yl nitrate], for which the “Covalent modification of CB1 cysteine residues” value was “no evidence of covalent modification”.
